Not all results are given here.
Apaf1 activ: human Apaf-1 activation | O14727 | Apaf-1 apoptosome caspase-3 activation, DEVD-Rh110 fluorescence; active compounds read low | activity change, negative = activation, % at 20 µM | 330,000 tested, 0.31% active | AID 489031;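 active = activity change at or below -40% at 20 µM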
Target sequence (O14727 whole entry, looked up): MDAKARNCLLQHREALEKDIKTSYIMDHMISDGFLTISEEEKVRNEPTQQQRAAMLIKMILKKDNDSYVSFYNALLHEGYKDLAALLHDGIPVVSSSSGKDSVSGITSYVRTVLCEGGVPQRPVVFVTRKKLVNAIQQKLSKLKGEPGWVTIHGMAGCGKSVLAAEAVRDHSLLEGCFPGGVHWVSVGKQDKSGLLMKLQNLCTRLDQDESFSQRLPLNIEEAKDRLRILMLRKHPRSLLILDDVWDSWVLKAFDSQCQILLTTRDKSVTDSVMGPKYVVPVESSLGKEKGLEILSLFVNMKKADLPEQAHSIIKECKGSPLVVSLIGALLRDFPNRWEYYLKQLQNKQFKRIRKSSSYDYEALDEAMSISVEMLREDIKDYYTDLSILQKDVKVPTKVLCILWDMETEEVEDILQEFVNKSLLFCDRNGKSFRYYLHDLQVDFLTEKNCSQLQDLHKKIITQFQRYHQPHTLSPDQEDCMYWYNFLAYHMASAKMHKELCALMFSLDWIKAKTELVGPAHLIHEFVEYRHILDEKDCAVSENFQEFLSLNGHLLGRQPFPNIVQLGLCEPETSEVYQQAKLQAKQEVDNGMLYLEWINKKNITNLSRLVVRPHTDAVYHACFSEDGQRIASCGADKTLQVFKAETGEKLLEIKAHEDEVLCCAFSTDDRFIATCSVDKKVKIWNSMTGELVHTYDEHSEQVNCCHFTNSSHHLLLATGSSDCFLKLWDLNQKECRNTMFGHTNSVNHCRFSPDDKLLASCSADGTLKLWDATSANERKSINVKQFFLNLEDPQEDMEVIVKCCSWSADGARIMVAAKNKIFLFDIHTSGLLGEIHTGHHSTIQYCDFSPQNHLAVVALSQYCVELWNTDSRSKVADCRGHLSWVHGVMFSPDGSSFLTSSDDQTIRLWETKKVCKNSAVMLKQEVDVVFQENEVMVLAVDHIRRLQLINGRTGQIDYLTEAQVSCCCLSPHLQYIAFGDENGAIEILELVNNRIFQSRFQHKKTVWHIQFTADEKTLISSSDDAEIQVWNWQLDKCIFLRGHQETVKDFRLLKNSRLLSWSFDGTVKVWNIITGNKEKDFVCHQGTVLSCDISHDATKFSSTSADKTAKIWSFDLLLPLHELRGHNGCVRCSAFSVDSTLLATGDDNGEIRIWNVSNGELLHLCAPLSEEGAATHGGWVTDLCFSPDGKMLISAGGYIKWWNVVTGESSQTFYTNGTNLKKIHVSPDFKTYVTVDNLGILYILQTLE
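Assay system – biochemical Apaf-1 apoptosome reconstitution · Medium – 20 mM HEPES buffer, pH 7.5, containing CHAPS and BSA · Incubation – 30 min preincubation, 50 min reaction, room temperature · Measured by – Caspase-3-released Rh110 fluorescence, 540 nm emission, 480 nm excitation · Read-out – Caspase-3 cleavage activity downstream of Apaf-1 activation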
Rh110 interf act: counter-screen for Apaf-1 activators: fluorescence interference; shares compounds with Apaf1 activ; AID 504616; 980 tested, under 10 active; fluorescence interference (activity change), % at 20 µM, hits read low; Rh110 fluorescence interference, quenched caspase reaction, Ex480/Em540;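 active = mean activity change at or below -40% when tested at 20 µM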
Apaf-1 act conf: Apaf-1 (human) activation, single-dose confirmed; shares compounds with Apaf1 activ; reconstituted apoptosome caspase-3 activity, DEVD-Rh110 fluorescence; active compounds read low; activity change, negative = activation, % at 20 µM; 980 tested, 5% active; AID 504617;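 active = mean activity change at or below -40%, meaning activation of 40% or more, at 20 µM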
Fluor interf act: Apaf-1 activator counter-screen fluorescence artifact; shares compounds with Apaf1 activ; AID 588592; 55 tested, under 10 active; fluorescence interference counterscreen, Apaf-1 activator assay; EC50, µM; call rule not given here
Starred values were filed as active, the others as inactive; · = not tested or not shown; + = active, no number.

SMILES	Apaf1 activ	Rh110 interf act	Apaf-1 act conf	others
CCCOc1cc(NCc2ccccc2)c2ncn(C(C)C)c2c1	44	·	·
OC(CN1CCN(c2ccccc2)CC1)c1ccc2c(c1)CCN2 (stereo not drawn)	-460*	18	14
COC(=O)CCC(=O)OC1(C)C(=O)C2=CN(C3CC3)C(c3ccc(OC)cc3)=CC2=C(Br)C1=O (stereo not drawn)	61	·	·
Cc1ccc(-n2c(O)c(/C=N/Nc3ccc(S(=O)(=O)N4CCOCC4)cc3[N+](=O)[O-])c3ccccc3c2=O)c(C)c1	51	·	·
COCCn1c(=S)[nH]c2cc(OC)c(OC)cc2c1=O	-93*	2	7
Cc1cc2cc(C(c3nnnn3Cc3ccco3)N3CCc4ccccc4C3)c(=O)[nH]c2cc1C (stereo not drawn)	41	·	·
CCN(CC)c1ccc(NC(=O)c2cnn(CC)c2)cc1	-55*	7	11
COc1cccc(C(C[N+](=O)[O-])c2c(C)[nH]n(-c3ccccc3)c2=O)c1 (stereo not drawn)	97	·	·
N=C1SC(c2ccccc2)C(=O)N1c1ncc(Cc2ccccc2Cl)s1 (stereo not drawn)	-171*	-6	11
OCCCCNc1cccc2ccccc12	81	·	·
O=C1O/C(=C\C(=O)N2CCOCC2)c2ccccc21	-141*	2	0
CN(CC(=O)Nc1ccc2c(c1)OCCO2)S(=O)(=O)c1cccc2cccnc12	-115*	13	13
Cc1ccc(NC(=S)Nc2cccc3cnccc23)cc1C	53	·	·
CC(C)N(C(=O)[C@H]1C[C@H](CC(=O)NCCC2=CCCCC2)C(=O)N2CCc3c([nH]c4ccc(Cl)cc34)[C@]12C)C(C)C	44	·	·
COC(=O)c1ccc(-c2ncc(-c3cccc4ccccc34)o2)cc1	42	·	·
CC1(C)Nc2ccc(O)cc2-c2c1ssc2=S	51	·	·
O=C(c1ccco1)[C@@H]1[C@@H]2C(=O)N(c3ccccc3)C(=O)[C@@H]2C2c3ccccc3C=CN21 (stereo partly drawn)	86	·	·
CN1CCN(c2cc3c(c4c2[nH]c2ccccc24)C(=O)CC(C)(C)C3)CC1	50	·	·
CC(C)Cn1c(N)c(C(=O)NCC2CCCO2)c2nc3ccccc3nc21 (stereo not drawn)	65	·	·
CC(=O)c1ccc(NC(=O)CSc2cn[nH]n2)cc1	-294*	-4	11
CCCc1cc(=O)oc2c3c(c4c(c12)OC(C)(C)C=C4)OC(C)C(C)C3O (stereo not drawn)	53	·	·
COc1ccc(C(=O)N(Cc2ccccc2)c2cccc(C)c2)cc1S(=O)(=O)N1CCOCC1	45	·	·
C#CCOCCOCCOCCNc1nc(N2CCN(C(=O)CCCCCCCCCCNC(=O)[C@H](CCCN=C(N)N)n3cc(C[C@@H](C)CC)nn3)CC2)nc(N2CCN(C(=O)CCCCCCCCCCNC(=O)[C@@H]([C@H](C)CC)n3cc(CCCCCN)nn3)CC2)n1	80	·	·
CCOc1ccccc1N1CCN(C(=O)C2c3ccccc3Oc3ccccc32)CC1	41	·	·
CC1CCCCC1NC(=O)Cn1nnc2ccccc2c1=O (stereo not drawn)	-198*	8	24
SMILES	Apaf1 activ	Rh110 interf act	Apaf-1 act conf	others
O=C(COc1ccccc1)NCC(=O)NC1CCCCC1	-40*	3	9
NC(CO)C(=O)NNCc1ccc(O)c(O)c1O (stereo not drawn)	51	·	·
Nc1cc(N2CCCC2)c(Cl)cc1[N+](=O)[O-]	43	·	·
Cc1cccc(NC2=C(NC(=O)c3ccccc3)C(=O)c3ccccc3C2=O)c1	73	·	·
CC(=O)C1=C(C)OC2(O)c3ccccc3C(=O)C12O (stereo not drawn)	93	·	·
COc1ccc(C(=O)Nn2cnc3scc(-c4cccs4)c3c2=O)c(O)c1	-391*	2	21
OC(CNC1CCCc2ccccc21)COc1ccc2ccccc2c1 (stereo not drawn)	47	·	·
Cc1ccc2c(c1)C(O)(C1COC(C)(C)CC1=O)C(=O)N2C (stereo not drawn)	-573*	-4	8
CN1CCN(c2ccc(S(=O)(=O)N3CCCCC3)cc2NC(=O)c2ccc3ccccc3c2)CC1	-155*	4	8
COc1ccc(CN2CC(C(=O)NCc3cccc(OC)c3)CC2=O)cc1 (stereo not drawn)	67	·	·
CCCCCCSc1ccc(-c2nc3cnccn3c2NCCCC)cc1	56	·	·
CCN(Cc1ccccc1)S(=O)(=O)c1ccc(C(=O)N(CCCN(C)C)c2nc3cc4c(cc3s2)OCCO4)cc1	41	·	·
COc1ccc(N2C(=O)CCC(C(=O)O)C2c2ccccc2OC)cc1 (stereo not drawn)	-172*	-2	6
CCOc1cc(/C=C/c2nc3cc(C)c(C)cc3s2)ccc1OCC(=O)N1CCOCC1	45	·	·
COc1ccc2ccccc2c1C1CC(=O)N2CN(C)CSC2=C1C#N (stereo not drawn)	71	·	·
CCN(CC)c1ccc(N=Cc2ccc([N+](=O)[O-])o2)cc1	56	·	·
COc1cc2c(cc1OC)-c1cc3ccc4c(c3c[n+]1CC2)OCO4	73	·	·
CCC(CO)Oc1cc(NCc2cccc(Cl)c2)c2ncn(C(C)C)c2c1 (stereo not drawn)	73	·	·
CCOC(=O)c1ccc(NC(=S)NC(=O)c2nn(CC)cc2Br)cc1	-51*	0	11
Cc1ccc(NC(=O)c2ncn(CC(=O)N[C@H](CO)Cc3c[nH]c4ccccc34)n2)cc1C	74	·	·
CCOc1ccccc1NC(=O)c1ccc(Cl)c(NC(=O)CC(c2ccccc2)c2ccccc2)c1	-55*	6	14
Fc1ccc(-[n+]2nc(Nc3ccccc3)sc2-c2c3ccccc3cc3ccccc23)cc1	42	·	·
CC[C@@H](C)[C@@H]1CN([C@@H](CN2CCC[C@H]2CN2C(N)=NC[C@@H]2Cc2ccccc2)C(C)C)C(=N)N1CCCC1CCCC1	63	·	·
CCN(CC)C1=CC2=CC(=C(C#N)C#N)CCC2CC1 (stereo not drawn)	-141*	+	-77*
COc1ccc(N2C(=O)[C@@H]3[C@H](C2=O)[C@H]2c4ccccc4C=CN2[C@@H]3C(=O)Nc2ccccc2)cc1	67	·	·
SMILES	Apaf1 activ	Rh110 interf act	Apaf-1 act conf	others
O=c1[nH]c(Nc2ccccc2)cc2cc(Br)ccc12	98	·	·
COc1cc2nc(Nc3ccc(C)c(Cl)c3)nc(N)c2cc1OC	45	·	·
Cc1cc(N)ccc1N1CCCC1	65	·	·
CCNC(=O)Oc1ccc[nH]c1=O	42	·	·
Cc1ccc(S(=O)(=O)C(C#N)c2nc3ccccc3nc2N2CCCC2)cc1 (stereo not drawn)	77	·	·
CCC(CO)Oc1cc(NCc2cccc(C)c2)c2ncn(C(C)C)c2c1 (stereo not drawn)	54	·	·
COc1ccc(C(CNC(=O)c2cccn2C)N2CCOCC2)cc1 (stereo not drawn)	47	·	·
O=C1c2ccccc2-c2onc3ccc(NCc4ccco4)c1c23	69	·	·
CCN1C(=O)CC(c2ccccc2)N(C2CCCC2)c2nc(Nc3ccc(C(=O)NC4CCN(C)CC4)cc3OC)ncc21 (stereo not drawn)	70	·	·
O=C1C(=O)c2ccc(-c3ccccc3)cc2-c2ccccc21	98	·	·
C[C@H](CCC(=O)NCC(=O)O)[C@H]1CC[C@H]2[C@@H]3[C@H](O)C[C@@H]4C[C@H](O)CC[C@]4(C)[C@H]3C[C@H](O)[C@]12C	-9	·	·
C#CCOCCOCCOCCNc1nc(N2CCN(C(=O)[C@H]([C@@H](C)CC)n3cc([C@@H](N)CC(C)C)nn3)CC2)nc(N2CCN(C(=O)[C@H](Cc3cc4ccccc4[nH]3)n3cc([C@@H](N)CC(C)C)nn3)CC2)n1	58	·	·
O=C(NCC1CCCO1)c1ccc(Br)s1 (stereo not drawn)	-522*	0	11
CCOC(=O)CSc1nc2cc(C(=O)NCc3ccco3)ccc2c(=O)n1-c1ccc(F)cc1	-105*	3	12
COc1ccc(NCc2cc3cc(OC)ccc3[nH]c2=O)cc1	47	·	·
CN1CCN(C2=C(NS(=O)(=O)c3ccccc3)C(=O)c3ccccc3C2=O)CC1	79	·	·

Screening results: PubChem BioAssay, Sanford-Burnham Center for Chemical Genomics
